Assay outcomes from PubChem BioAssay.
Rows were chosen to be rich in hits. Some 12% of all compounds tested hit in one or more screens of this group.
Lmaj promast: Leishmania major promastigote growth inhibition. Leishmania major promastigotes, resazurin fluorescence viability. inhibition, % at 10 µM. 200,000 compounds, 9% hits; in the data active = inhibition above about 50%;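 note: promastigotes grown with compound for 44 hours at 28 °C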
CHOP inhibitor: CHOP inhibition in unfolded protein response; inhibition, % at 10 µM; 220,000 compounds, 3.8% hits; CHO-K1 CHOP-promoter luciferase, tunicamycin-induced, 15-18 h; AID 2732;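 active = compounds that reduced the stress-induced luciferase reporter signal by more than about 70% of percent inhibition, limit read from the data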;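 note: 0% = tunicamycin plus vehicle and 100% = wells without tunicamycin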
bCat nuc transl: beta-catenin nuclear translocation modulation. HeLa beta-catenin nuclear translocation, immunofluorescence imaging. nuclear translocation activity, % at 5 µM. 190,000 compounds, 0.3% hits. AID 1665;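 active = nuclear translocation activity above 50% at 5 µM, with a well cell count of 50 or more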;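 note: per-cell ratio of nuclear to cytoplasmic median beta-catenin stain intensity; plate controls were DMSO negative control for no effect and GSK-3 inhibitor IX positive control for full effect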
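Test system: human HeLa cells, native beta-catenin. Compound dosing: 5 µM primary single dose, 0.1% DMSO, 0.02–20 µM confirmation series. Incubation: compound exposure 24 h at 37°C. Detection: beta-catenin immunostaining with DAPI counterstain, 20x imaging, 6 fields/well. Read-out basis: Nuclear/cytoplasmic beta-catenin signal ratio, % activation.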
Autophagy HCS: autophagy modulation, high-content screen; MEF GFP-LC3 puncta imaging; test concentration mostly 10 µM; calls only at 10 µM (by protocol); 190,000 compounds, 0.98% hits;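 active = percentage of spot-positive cells more than 3 SD above its plate mean, without a fluorescence outlier flag or 80% toxicity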;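 note: spot-positive cell cutoff set from DMSO-treated cells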
Dynein transport: blocks dynein driven cargo transport along microtubules; 220,000 compounds, 0.47% hits; 3617.4 mouse cells, GR-EGFP nuclear translocation imaging; test concentration mostly 20 µM; stimulated with dexamethasone, 1 µM; hits give low values; AID 1381; z-score, hits read low;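 active = plate z-score of nuclear minus cytoplasmic receptor signal below a set negative limit, without overly bright fluorescence or cell loss, cut at about -3.5 in these data, passing the limit was not always enough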;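 note: z-score of nuclear minus cytoplasmic ring GR-EGFP intensity difference per well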
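Buffer or medium: tetracycline-free induction medium containing charcoal-stripped FBS / Reagent: dexamethasone agonist, 1.0 µM final, for 30 min / Technique: automated 10x imaging of fixed Hoechst-stained cells / Times: induction 48 h, compound 1 h, agonist 30 min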
MT stabilizer: stabilizes microtubules in HeLa cells; % tubulin-high responders, % at 10 µM; HeLa tubulin immunostaining HCS, 24 h; share of cells brighter than vehicle mean+2SD; 200,000 compounds, 0.83% hits;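 active = plate Z-score above 3 for both tubulin-high and condensed-nucleus cell shares, with cell loss under 80%, at 10 µM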;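 note: anti alpha tubulin signal scored within the nucleus-defined area of each cell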
Active calls of the source: *; i = inactive; x = not tested or not shown; + = active, no number.

SMILES | Lmaj promast | CHOP inhibitor | bCat nuc transl | Autophagy HCS | Dynein transport | MT stabilizer
Cc1cc(C(=O)Cn2nnc3ccccc3c2=O)c(C)n1Cc1cccs1 | 1.1 | -4.8 | -0.7 | i | -0.367 | 1.8
Cc1ccccc1C(=O)Nc1ccc2nc3n(c(=O)c2c1)CCC3 | 4.7 | -18.0 | x | i | -0.723 | 6.0
CCOC(=O)Nc1nc(-c2ccccc2)c(C(=O)c2ccc(Cl)cc2)s1 | 3.8 | -19.6 | 182.3* | i | 0.59 | 9.4
CCCSc1nc(C)nc2c1c(=O)n(C)c(=O)n2C | -1.5 | 55.6 | 1.3 | + | -0.537 | 5.4
COC(=O)Cc1ccc(NC(=S)NN2CCOCC2)cc1 | -5.4 | -6.0 | 0.5 | i | -1.01 | 3.0
CCNC(=S)N(Cc1cc2cc(C)ccc2[nH]c1=O)C1CCCC1 | 35.7 | -5.7 | 0.6 | i | -0.503 | 3.0
CCc1nnc(NC(=O)c2ccc(S(=O)(=O)N3CCCc4ccccc43)cc2)o1 | 99.3* | 10.6 | 1.2 | i | -0.47 | 4.2
CC(=O)c1ccc(OC(=O)CCN2c3ccccc3Sc3ccccc32)cc1 | 53.2* | -11.4 | -5.5 | i | -0.731 | 5.1
O=C(NCCc1ccccc1)C(=O)c1c(-c2ccccc2)[nH]c2ccccc12 | 17.6 | 22.3 | 0.6 | i | -0.576 | 1.3
O=C(N/N=C/C=C\c1ccco1)c1cccs1 | 1.9 | -9.2 | -0.5 | i | -0.277 | 4.0
CCCCN(CC)CCCNC(=O)c1csc2c1CCCCC2 | 86.8* | -0.4 | -3.1 | i | 1.25 | 3.2
COc1ccc(-c2csc(NC(=O)COc3ccc(N(C)S(=O)(=O)c4ccc(C)cc4)cc3)n2)cc1 | 95.2* | 61.9 | 1.7 | i | -0.642 | 1.3
O=C1/C(=C/c2cccnc2)CCc2c1[nH]c1ccccc21 | 47.5 | 41.1 | -0.4 | i | -0.561 | 4.2
O=C(COc1ccccc1)Nc1ccc2[nH]c(=O)[nH]c2c1 | 89.7* | 17.3 | 0.3 | i | 0.401 | 6.0
C/C(=N\N=C(N)N)c1ccc(Cl)c(Cl)c1 | 100.5* | -5.2 | 1.8 | i | 3.53 | 6.0
O=C(NCc1cccnc1)c1ccc([N+](=O)[O-])o1 | 93.5* | -0.9 | 5.4 | i | -0.716 | 2.6
Cc1cc(C)c2nc(SCc3ccc([N+](=O)[O-])cc3)nc(C)c2c1 | -6.8 | -2.1 | -0.8 | i | -0.261 | 3.2
O=C(Cn1nnc(-c2ccccc2Cl)n1)N/N=C/c1ccc(-c2cccc(Cl)c2)o1 | -5.0 | 74.1* | 0.2 | i | 0.408 | 4.7
COc1cc(OC)cc(C(=O)Oc2c(CN3CCOCC3)cc(Cl)c3cccnc23)c1 | x | -125.0 | -1.7 | x | -0.337 | x
NC(=O)COC(=O)c1ccccc1OCc1ccccc1Cl | 4.5 | 41.5 | -3.7 | i | 0.601 | 3.8
Nc1ccc(C(=O)Nc2ccco2)cc1 | 3.3 | 11.5 | -0.1 | i | 0.217 | 4.3
Cc1ccc(N(CC(=O)NCCc2ccc(F)cc2)S(=O)(=O)c2ccc(Cl)c([N+](=O)[O-])c2)c(C)c1 | 53.5* | 24.8 | -0.7 | i | -2.94 | 39.5
O=C(CCc1nnc(-c2ccsc2)o1)N1CCc2c(Cl)cccc2C1 | -5.3 | -1.7 | -1.7 | i | -0.358 | 2.9
COc1ccccc1N1CCN(C(=O)COc2cc(C)ccc2C)CC1 | 64.2* | 16.3 | x | i | -0.275 | 2.6
Cc1nc(-c2coc3c(CN(C)C)c(O)ccc3c2=O)cs1 | 7.5 | 1.2 | x | i | -1.23 | 1.2
Cc1ccc(NC(=O)c2nc[nH]c2C(=O)Nc2ccc(C)cc2)cc1 | -5.5 | -8.0 | -2.1 | i | -0.035 | 3.2
COC(=O)N/N=C/c1c[nH]c2ccccc12 | 47.8 | 2.5 | -4.4 | i | -0.113 | 3.8
CCC1(CC)NC(=O)N(CC(=O)OCC(=O)Nc2sccc2C#N)C1=O | 2.9 | 13.1 | -4.9 | i | -0.45 | 2.5
O=c1oc2ccccc2cc1-c1nnc(NCc2ccco2)s1 | -9.0 | 17.1 | x | i | 1.86 | 20.1*
Cn1cc(Cl)c(C(=O)Nc2cnn(Cc3ccc(F)cc3)c2)n1 | 98.6* | 7.4 | 0.9 | i | 0.0666 | 5.7
